Data as given in ChEMBL document CHEMBL1122189, “Preliminary studies of mesoionic 3-(substituted-aryl)-psi-oxatriazoles as potential antihypertensive agents” (1982).

Columns and labels:
[1] = system: Rattus norvegicus; test: Hypotensive response for decrease in blood pressure was determined for a dose 45 mg/kg of in rat; type: functional
In short: (§1)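 Male Sprague–Dawley rats (250-350 g), femoral artery cannulated under sodium pentobarbital (35 mg/kg ip); pressure recorded by transducer after recovery from anesthesia. Oral gavage in under 1 mL corn oil, doses 1-90 mg/kg; vehicle controls got 1 mL corn oil. Recorded continuously for 30 min, then at intervals. Result is mean (±SE) percent decrease in […] from post-anesthesia base line over the first hour.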

[2] = system: Rattus norvegicus; test: Hypotensive response (systolic blood pressure) was determined at 30 minutes for a dose of 10 mg/kg administered and 1 mL of corn oil in rat; type: functional, Artery
In short: (§2)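 Male Sprague–Dawley rats (250-350 g), femoral artery cannulated under sodium pentobarbital (35 mg/kg ip), restrained supine. Heparin–saline injected into the cannula before recording. Single oral gavage dose in corn oil. Systolic and diastolic pressure taken 30 min after dosing, given as mean (±SE) percent decrease from base line, base line being pressure of animals given 1 mL corn oil.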

[3] = system: Rattus norvegicus; test: Hypotensive response for decrease in blood pressure was determined for a dose 25 mg/kg of in rat; type: functional; in short: as §1
[4] = system: Rattus norvegicus; test: Hypotensive response for decrease in blood pressure was determined for a dose 15 mg/kg of in rat; type: functional; in short: as §1
[5] = system: Rattus norvegicus; test: Hypotensive response for decrease in blood pressure was determined for a dose 10 mg/kg of in rat; type: functional; in short: as §1
[6] = system: Rattus norvegicus; test: Hypotensive response for decrease in blood pressure was determined for a dose 3 mg/kg of in rat; type: functional; in short: as §1
[7] = system: Rattus norvegicus; test: Hypotensive response for decrease in blood pressure was determined for a dose 1 mg/kg of in rat; type: functional; in short: as §1
[8] = system: Rattus norvegicus; test: Hypotensive response for decrease in blood pressure was determined for a dose 0 mg/kg + 1 mL corn oil in rat; type: functional; in short: as §1
[9] = system: Rattus norvegicus; test: Hypotensive response (diastolic blood pressure) was determined at 30 minutes for a dose 10 mg/kg administered and 1 mL of corn oil in rat; type: functional, Artery; in short: as §2
[10] = system: Rattus norvegicus; test: Hypotensive response for decrease in blood pressure was determined for a dose 90 mg/kg of in rat; type: functional; in short: as §1

Row | Structure (SMILES) | Decrease in blood pressure [2] [%] | Decrease in blood pressure [9] [%] | also measured
1 | Cc1ccc(-[n+]2noc([O-])n2)cc1 | 28.5 | 27.5 | Decrease in blood pressure [1]: 53%; Decrease in blood pressure [3]: 48.1%; Decrease in blood pressure [4]: 37.6%; Decrease in blood pressure [5]: 28%; Decrease in blood pressure [6]: 23.5%; Decrease in blood pressure [7]: 13.9%; Decrease in blood pressure [8]: 0%; Decrease in blood pressure [10]: 75.3%
2 | [O-]c1n[n+](-c2c(Cl)cccc2Cl)no1 | 11.5 | 8.3 | 
3 | O=[N+]([O-])c1ccc(-[n+]2noc([O-])n2)cc1 | 24.8 | 23.8 | 
4 | COc1ccc(-[n+]2noc([O-])n2)cc1 | 22.2 | 20 | 
5 | [O-]c1n[n+](-c2ccccc2)no1 | 51.7 | 52.3 | 
6 | [O-]c1n[n+](-c2ccc(Cl)cc2)no1 | 47 | 47.9 | 
7 | [O-]c1n[n+](-c2ccc(Cl)c(Cl)c2)no1 | 31.7 | 30.9 | 
